Experimental data gathered from unrelated publications.
Each line is one published result; the experiments were not run side by side.
Matrix: plasma
Route: intravenous

| system | setting | clearance [mL/min/kg] | SMILES |
| --- | --- | --- | --- |
| male Sprague-Dawley rat | 1 mg/kg | 29.3 | O=c1c(NCCc2cccc(Cl)c2)c(Nc2ccc(Cl)cc2)c1=O |
| rat | 2 mg/kg | 35 | Cc1cc(S(=O)(=O)NC2CC(N3CCN(CC4CCN(c5cccc6c5n(C)c(=O)n6C5CCC(=O)NC5=O)CC4)C4(CC4)C3)C2)ccc1Nc1ncc(C(F)(F)F)c(N2CCC[C@](C)(O)C2)n1 (stereo partly drawn) |
| male Sprague-Dawley rat | 5 mg/kg | 20.1 | COc1cc(-c2cc(C(C)=O)n3ccccc23)c(OC)cc1Cn1ccnc1 |
| male Sprague-Dawley rat | 1 mg/kg | 21.7 | Cc1nc(Nc2ncc(C(=O)Nc3c(C)cccc3Cl)s2)cc(N2CCN(CCO)CC2)n1 |
| female Sprague-Dawley rat | 5 mg/kg | 6810 | COc1ccc(N(Cc2csc(-c3ccccc3)n2)C(=O)CCCCCC(=O)NO)cc1 |
| rat | 2 mg/kg | 48.9 | COc1ccc(-c2coc3cc(O)cc(O)c3c2=O)cc1 |
| rat | 2 mg/kg | 50 | CNS(=O)(=O)c1ccc(Nc2ncc3cc(Cl)c(=O)n(C4CCCC4)c3n2)c(C)c1 |
| male Sprague-Dawley rat | 1 mg/kg | 51.7 | Cc1nc(Nc2ncc(C(=O)Nc3c(C)cccc3Cl)s2)cc(N2CC[C@H](N)C2)n1 |
| male Sprague-Dawley rat | 1 mg/kg | 51.4 | O=C1CCC(N2Cc3cc(C4CCN(Cc5ccccc5)CC4)ccc3C2=O)C(=O)N1 (stereo not drawn) |
| male Sprague-Dawley rat | 1 mg/kg | 33.3 | [2H]c1cc(C)c(NC(=O)c2cnc(Nc3cc(N4CCC(O)CC4)nc(C)n3)s2)c(Cl)c1 |
| rat | 3 mg/kg | 33 | C=CCn1c(=O)c2cnc(Nc3ccc(N4CCN(C)CC4)cc3)nc2n1-c1ccc2c(n1)[C@@](O)(CC)CC2 |
| rat | 2 mg/kg | 18 | C[C@H]1CN(c2ccc(C3CCC(=O)NC3=O)cc2F)CCN1CC12CCC(NS(=O)(=O)c3ccc(Nc4ncc(C(F)(F)F)c(N5CCC[C@](C)(O)C5)n4)c(F)c3)(CC1)CO2 (stereo partly drawn) |
